Test results: ChEMBL document CHEMBL1146543, “New antimycobacterial and antimalarial 8,9-secokaurane diterpenes from Croton kongensis” (J Nat Prod, 2003)
In brackets after ≈: the same amount, converted by molar mass.

What was measured:
Plasmodium falciparum = assay: Antimalarial activity against multidrug-resistant Plasmodium falciparum K1 by [3H]hypoxanthine uptake; type: functional, organism-based
Outline: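 Parasites kept in continuous in vitro culture (Trager–Jensen method); microculture radioisotope assay with growth read as [3H]-hypoxanthine uptake.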

KB = assay: Cytotoxicity against human KB cells; type: functional, cell-based
Outline: (§1)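 Colorimetric cytotoxicity assay run on Vero, KB and BC cell lines, with ellipticine as the reference compound. The result is reported as IC50.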

[1] = Cytotoxicity against human BC cells; type: functional, cell-based; outline: as §1
Vero = assay: Cytotoxicity against african green monkey Vero cells; type: cell-based; settings: Chlorocebus sabaeus; outline: as §1
[2] = test system: Mycobacterium tuberculosis; assay: Antimycobacterial activity against Mycobacterium tuberculosis H37Ra by Microplate Alamar Blue Assay; type: functional
Outline: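 Microplate Alamar Blue assay with MIC as the endpoint; isoniazid and kanamycin sulfate were run as reference drugs.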

Which IC50 (Plasmodium falciparum) does the source give for `C[C@@H]1CC[C@H]2[C@@H](C)C(=O)O[C@@H]3O[C@@]4(C)CC[C@@H]1[C@]32OO4` [ARTEMISININ] here?
Its IC50 is 1 ng/mL (≈ 0.00354 µM).

Which results are given for `Cc1c2ccncc2c(C)c2c1[nH]c1ccccc12` [ELLIPTECINE]?
IC50 (KB): 0.2 µg/mL (≈ 0.812 µM); IC50 [1]: 0.2 µg/mL (≈ 0.812 µM); IC50 (Vero): 0.2 µg/mL (≈ 0.812 µM)

For `NC[C@H]1O[C@H](O[C@H]2[C@H](O)[C@@H](O[C@H]3O[C@H](CO)[C@@H](O)[C@H](N)[C@H]3O)[C@H](N)C[C@@H]2N)[C@H](O)[C@@H](O)[C@@H]1O.O=S(=O)(O)O` [KANAMYCIN SULFATE], which MIC [2] is on record?
The MIC was 2 µg/mL.
